Published values of several laboratories.
Lines come from different studies, so protocols differ.
Target: Serine/threonine-protein kinase ULK2 (ULK2, Homo sapiens, UniProt Q8IYT8)

SMILES | read-out | mode | method | cell line | tested at | quantity | value
O=C(NCc1ncc(C(F)(F)F)cc1Cl)c1ccc2c(c1)C1(CCS(=O)(=O)CC1)[C@H](C1CC1)N2S(=O)(=O)c1ccc(F)cc1 | cell-free assay | – | competition with immobilised ligand | – | 1 µM | remaining binding | 58%
COc1cc2c(Nc3ccc(Br)cc3F)ncnc2cc1OCC1CCN(C)CC1 | cell-free assay | – | – | – | 0.5 µM | remaining signal | 108%
Cc1cnc(NC2CCOCC2)nc1-n1cnc(C(=O)NC(CN)c2cc(F)cc(Cl)c2)c1 (stereo not shown) | enzyme activity | inhibitor | radiometric | – | 1 µM | remaining activity | 110%
Cc1ccc(C(=O)NCc2ccsc2)cc1C#Cc1cn(C(C)C)c2ncnc(N)c12 | enzyme activity | inhibitor | – | – | 1 µM | activity vs control | 92%
N#Cc1ccc(Nc2ccc3[nH]c(=O)[nH]c3c2)c(Cl)c1 | cell-free assay | – | competition with immobilised ligand | – | 1 µM | remaining binding | 99%
CN1CC(Oc2cnc(C#N)cc2-c2ccn3nc(NC(=O)C4CC4)cc3c2)C1 | enzyme activity | inhibitor | – | – | 1 µM | inhibition | 8%
Cc1ccc(C(=O)Nc2ccc(CN3CCN(C)CC3)c(C(F)(F)F)c2)cc1C#Cc1cnc2cccnn12 | enzyme activity | inhibitor | – | – | 23.5 nM | remaining activity | 94%
COc1cc(Cl)c(C(=O)N[C@@H](CN[C@H]2CC[C@@H](N)CC2)Cc2ccc(C#N)cc2)cc1-c1ccc(CN[C@H](C)c2ccc(C)cc2)o1 | enzyme activity | inhibitor | – | – | 1 µM | remaining activity | 94%
CCN1CCN(Cc2ccc(NC(=O)c3ccc(C)c(Oc4ccnc5[nH]ccc45)c3)cc2C(F)(F)F)CC1 | target engagement in cells | inhibitor | chemoproteomics | Huh-7 | 10 µM | inhibition | -13.4%
CC(C)(O)[C@H]1CC[C@H](Nc2ccc3ncc(-c4cccc(C(F)(F)F)c4)n3n2)CC1 | enzyme activity | inhibitor | – | – | 1 µM | remaining activity | 97.9%
C=CC(=O)Nc1cc(Nc2nccc(Nc3cc(Cl)c(F)cc3C(C)(C)O)n2)c(OC)cc1N1CC[C@@H](N(C)C)C1 | enzyme activity | inhibitor | – | – | 1 µM | inhibition | -2%
O=C(Nc1cnn(-c2csc(C(=O)NC3COC3)c2)c1)Nc1c(F)cccc1Cl | enzyme activity | inhibitor | – | – | 5 µM | remaining activity | 105%
CNC(=O)Nc1ccc2c(c1)[C@@]1(CC2)OC(=O)N(CC(=O)N(Cc2ccc(F)cc2)[C@@H](C)C(F)(F)F)C1=O | cell-free assay | – | competition with immobilised ligand | – | 1 µM | remaining binding | 100%
N#CCCc1ccc2c(c1)-c1[nH]c3ccc([N+](=O)[O-])cc3c1CC(=O)N2 | cell-free assay | – | – | – | 0.5 µM | remaining signal | 73.1%
Nc1ncnc2occ(-c3ccc(NC(=O)Nc4cc(C(F)(F)F)ccc4F)cc3)c12 | cell-free assay | inhibitor | – | – | 20 µM | remaining signal | 8.8%
O=C(CSc1nc2nccnc2c(=O)n1CCc1ccccc1)Nc1nccs1 | enzyme activity | inhibitor | – | – | 10 µM | inhibition | 2%
CCCOc1ccc([C@@H]2[C@@H](C(=O)O)[C@H](c3ccc4c(c3)OCO4)CN2CC(=O)Nc2c(CC)cccc2CC)cc1 | cell-free assay | – | competition with immobilised ligand | – | 1 µM | remaining binding | 76%
FC(F)(F)Oc1cccc(-c2cnc3ccc(-c4ccncc4)nn23)c1 | enzyme activity | inhibitor | radiometric | – | 5 µM | activity vs control | 95%
CCCCN(CCCC)C(=O)CN1C[C@@H](c2cc(OC)c3c(c2)OCO3)[C@H](C(=O)O)[C@H]1CC(C)(C)CCC | cell-free assay | – | competition with immobilised ligand | – | 1 µM | remaining binding | 89.2%
C[S+]([O-])c1ccc(-c2nc(-c3ccncc3)c(-c3ccc(F)cc3)[nH]2)cc1 (stereo not shown) | cell-free assay | – | – | – | 0.5 µM | remaining signal | 83.5%
Cc1nc(C2CCN(C(=O)c3ccc(OC(F)(F)F)cc3N)CC2)c2ncc(N3CCN(C)CC3)cc2n1 | cell-free assay | – | competition with immobilised ligand | – | 1 µM | remaining binding | 100%
COc1cc(/C=C/C(=O)CC(=O)/C=C/c2ccc(O)c(OC)c2)ccc1O | enzyme activity | inhibitor | – | – | 1 µM | activity vs control | 105%
